Source: PubChem (several laboratories)
G6PDH CS: L. mesenteroides G6PDH inhibitors, counter-screen for G6PDH-coupled screening assays, biochemical, Leuconostoc mesenteroides enzyme | hit rate 0.12% among 200,000 | AID 1020, 2008 | inhibition, % at 5 µM | Purified L. mesenteroides G6PDH, diaphorase/resazurin coupled fluorescence, 45 min | glucose-6-phosphate dehydrogenase [Leuconostoc mesenteroides]
WT yeast gro inh: growth inhibition of WT strain, primary screen, mitochondrial fusion inhibitor project, WT and mutant strains, chemical genetic | mitochondrial fusion phenotypic screen | inhibition, % at 10 µM | hit rate 2.1% among 190,000; in the data active = inhibition above about 58%; tested in S. cerevisiae
Lmaj promast: Leishmania major promastigote growth inhibition, primary screen; Leishmania major promastigotes, resazurin fluorescence viability; inhibition, % at 10 µM; hit rate 9% among 200,000; AID 1063, 2008;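 note: promastigotes grown with compound for 44 hours at 28 °C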
Diaph act CS: compounds boosting diaphorase resazurin reduction – biochemical, uHTS, resorufin fluorescence, counter-screen for diaphorase-coupled primary assays, primary screen. Diaphorase/resazurin coupled assay, 16 min; hits give high values; 1 = vehicle wells, 0 = NADH-free wells. activation factor at 20 µM. hit rate 0.005% among 190,000. AID 1229, 2008;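 active = diaphorase activity raised at least twofold by the compound at 20 µM; inactive = activation factor below 2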
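Test system: Clostridium kluyveri diaphorase, purified enzyme. Buffer or medium: 50 mM HEPES pH 7.4 buffer plus MgCl2 and Tween 20. Also added: 0.114 mM NADH and 0.1 mM resazurin, final amounts. Dosing: compound 20 µM once, DMSO 1%. Schedule: 16 min enzyme reaction, ambient temperature. Detection: fluorescence of resorufin, 544 nm excitation, 590 nm emission.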
Diaphorase inh: diaphorase inhibitors and chemical oxidizers, primary screen, counter-screen for diaphorase-coupled primary assays, biochemical, uHTS, resorufin fluorescence. diaphorase resazurin-to-resorufin fluorescence, NADH, 16 min; bacterial (C. kluyveri) enzyme, not human. inhibition, % at 20 µM. hit rate 0.69% among 190,000. AID 1217, 2008;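 active = primary screen inhibition at 20 µM above a set limit, cut at about 50% in these data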;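 note: plate controls were DMSO with full reaction for no effect and wells lacking NADH for full effect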
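Assay system: diaphorase enzyme from Clostridium kluyveri. Quantity: enzyme working solution with 0.14 U/mL diaphorase. Schedule: reaction incubation of 16 min at room temperature. Technique: resorufin fluorescence, excitation 544 nm, emission 590 nm. Controls: No-NADH positive control and DMSO neutral control.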
Starred values were filed as active, the others as inactive; / = no result given. Only some compounds are listed: those with a hit (about 11% of all), similar ones and a draw of the others. Cut-off read from the data, not from the text of the source, unless noted: active = inhibition above about 50%; inactive = the rest.

SMILES	G6PDH CS	WT yeast gro inh	Lmaj promast	Diaph act CS	Diaphorase inh
Cc1nn2c(-c3ccccn3)ccnc2c1Cl	10	-7	-9	1.1	-13
O=C(NC1CCCCC1)C(=S)NCc1ccccc1	-7	22	1	0.9	7
Cc1ccc(S(=O)(=O)N(C)c2ccc(OCC(=O)O)cc2)cc1	2	0	-3	0.9	8
O=C(NC(=S)Nc1ccc(CN2CCCCC2)cc1)c1ccco1	17	-12	28	1	-3
CCOC(=O)c1c(NC(=O)C2=C(C)NC(=S)NC2c2ccc(F)cc2)sc(C)c1C (centres undefined)	-10	20	82*	0.8	20
CC(Sc1nc2ccccc2n1C)C(=O)NC(c1ccccc1)c1ccccc1 (centres undefined)	6	59*	100*	0.9	11
Cc1nn(Cc2ccc(C(=O)Nc3ccccc3C(F)(F)F)o2)c(C)c1Br	2	36	6	0.8	21
CCn1c(=O)c(C(=O)CN2CCN(S(=O)(=O)c3ccc(C)cc3C)CC2)c(N)n(Cc2ccccc2)c1=O	1	10	58*	0.8	18
Cc1ccc(-n2c(SCC(=O)Nc3cccc(S(N)(=O)=O)c3)nc3ccccc32)cc1	2	-29	78*	0.7	34
Cc1ccc2c(CC(=O)Nc3cccc(S(=O)(=O)N4CCOCC4)c3)coc2c1	6	14	5	0.7	27
Cc1ccc(-n2c(-c3ccccc3)c[n+]3c2CCC3)cc1	5	-6	98*	0.2	79*
CCOc1ccc2nc(C)cc(Nc3ccc4c(c3)OCCO4)c2c1	15	19	101*	1.1	-12
Cc1ccc(-c2cc3nc(-c4ccccc4)cc(N4CCOCC4)n3n2)cc1	0	-1	-1	0.9	7
Cc1ccccc1C(=O)NNC(=O)Nc1ccccc1	2	-6	-12	0.9	6
CCCS(=O)(=O)N1CCCC(C(=O)c2ccccc2OC)C1 (centres undefined)	11	-8	-2	1	-2
C=CCNCCOc1c(C)cc(C)cc1Cl	2	-2	-2	1.1	-6
COc1ccc(OC)c(C2=Nn3c(nnc3C3CCCCC3)SC2)c1	0	30	10	0.9	11
Clc1ccc(OCCCCN2CCc3ccccc3C2)cc1	10	35	85*	0.9	7
O=C(COC(=O)c1ccccc1Cl)NC(=O)NCc1ccccc1	12	-9	83*	1.1	-12
Cc1ccc(C)c(NC(=O)Cn2nnc(-c3ccc(N4CCOCC4)cc3)n2)c1	8	-13	-7	1	-4
COC(=O)c1c(NC(=O)c2c(-c3ccccc3Cl)noc2C)sc2c1CCC2	-1	75*	3	0.9	10
Cc1cc2c3c(c1)C1(SCC(=O)N1c1ccc(F)cc1)C(=O)N3C(C)(C)CC2C (centres undefined)	4	63*	61*	0.9	13
CCN1CCN(c2cc(-c3ccccc3)nc3cc(-c4cccc(F)c4)nn23)CC1	0	82*	68*	0.8	17
Cc1c(Cl)cccc1-n1nnnc1-c1cccs1	6	-2	9	0.8	18
CCC1Oc2ccc(C)cc2N(CC(=O)NCc2cccs2)C1=O (centres undefined)	6	12	5	0.8	19
SMILES	G6PDH CS	WT yeast gro inh	Lmaj promast	Diaph act CS	Diaphorase inh
Cc1cc(C)c[n+](C2=C([O-])c3ccccc3C(=O)/C2=N\S(=O)(=O)c2cccs2)c1	33	-5	21	0.8	22
CCCCCCNc1c([N+](=O)[O-])c(=O)sc2ccccc12	5	3	18	1	-3
N=c1n(Cc2ccccc2)c2ccccc2n1Cc1ccccc1	3	11	99*	1	0
Cc1ccc(CNC(=O)c2ccc(Cn3nc(C)c(Cl)c3C)o2)cc1	4	100*	19	0.9	14
COC(=O)c1ccc(C(=O)NC(=S)Nc2ccc3nc(SC)sc3c2)cc1	2	-8	-7	1.1	-6
CCOc1ccc2nc(C)cc(Nc3ccc(N4CCOCC4)cc3)c2c1	0	9	64*	1	-1
Cc1ccc(NC2=C(N3CCCCC3)C(=O)c3ccccc3C2=O)cc1	56*	-7	97*	0.9	12
CC(C)Cc1nc2oc3c(NCCCN4CCOCC4)ncnc3c2c2c1CCC2	2	31	58*	0.9	14
Cc1cc(OCC(O)CN2CCN(CCO)CC2)ccc1C(C)C (centres undefined)	-6	-9	89*	0.9	13
Cc1noc(C)c1C(=O)OCC(=O)Nc1ccccc1Oc1ccccc1	3	59*	-2	0.8	21
c1ccc(SCCOCCN2CCc3ccccc3C2)cc1	1	12	90*	0.9	9
CSc1ccc(C(=S)N2CCN(Cc3ccccc3)CC2)cc1	1	53	94*	0.6	36
COc1ccc(C(=O)/C=C/c2ccc(O)cc2)cc1	8	4	11	0.7	25
COc1cccc(C2SCC(=O)N2c2ccc(Cl)cc2)c1OC (centres undefined)	15	15	67*	0.9	5
Cc1ccc(-c2cnc(NCc3cc4c(cc3[N+](=O)[O-])OCO4)n2C)cc1C	10	10	95*	0.9	6
C=CCNCCCCOc1c(Cl)cc(C)cc1Br	-2	7	99*	0.9	9
O=[N+]([O-])c1ccc2nc(-c3ccccc3)cc(-c3ccccc3)c2c1	1	-5	-10	0.9	8
O=C(/C=C/c1ccnc2ccccc12)c1cccs1	18	26	100*	0.9	7
COc1cc2c(C(=O)N3CCN(c4ccccc4F)CC3)cn(C)c(=O)c2cc1OC	3	-4	0	0.9	14
Brc1ccccc1OCCCCCN1CCCC1	4	13	98*	1	-2
O=C(CN1CCCCC1)N1N=C(c2cccs2)CC1c1cccs1 (centres undefined)	4	1	-3	0.9	9
COc1ccc(CC2(CO)CCN(CC3=CC[C@H]4C[C@@H]3C4(C)C)CC2)cc1	12	-3	82*	0.9	7
COc1cc(-c2nc(-c3ccccc3)c(-c3cc([N+](=O)[O-])ccc3C)[nH]2)cc(OC)c1OC	1	15	100*	0.6	39
COCCNC(=S)N1CCN(c2ccc(Cl)cc2)CC1	2	-10	1	0.9	10
